Results reported in ChEMBL document CHEMBL2040734, “Benzothiazoles: search for anticancer agents” (2012).

Legend:
Format in all cases: functional
[1] = system: 786-0; assay: Cytotoxicity against human 786-0 cells assessed as cell growth at 0.01 uM after 48 hrs by sulforhodamine B assay; details: 786-0, 48 h, read-out: Activity
In short: (§1)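 NCI-60 five-dose screen. Cells were grown in RPMI 1640 with 5% FBS and 2 mM L-glutamine and preincubated 24 h. Compound (DMSO stock) was tested at 0.01, 0.1, 1, 10 and 100 µM for 48 h at 37 °C. Cells were fixed in situ with cold TCA (final 10%) and stained with 0.4% SRB. A515 was read, and percent growth was calculated against time-zero and control plates.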

[2] = system: RPMI-8226; assay: Cytotoxicity against human RPMI8226 cells assessed as cell growth at 0.1 uM after 48 hrs by sulforhodamine B assay; details: RPMI-8226, 48 h, read-out: Activity
[3] = system: NCI/ADR-RES; assay: Cytotoxicity against human NCI/ADR-RES cells assessed as cell growth at 0.1 uM after 48 hrs by sulforhodamine B assay; details: read-out: Activity
[4] = system: HCC 2998; assay: Cytotoxicity against human HCC2998 cells assessed as cell growth at 100 uM after 48 hrs by sulforhodamine B assay; details: HCC 2998, 48 h, read-out: Activity
In short: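 Five-dose NCI panel run at 0.01, 0.1, 1, 10 and 100 µM. Cells were in RPMI 1640 with 5% FBS and 2 mM L-glutamine, seeded at 5000–40,000 cells/well and pre-incubated 24 h. Drug was diluted from a DMSO stock into medium with 50 µg/ml gentamicin. Exposure was 48 h at 37 °C, 5% CO2. Cells were fixed with cold TCA and stained with 0.4% SRB, read at 515 nm. Percent growth came from time-zero, control and test absorbances.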

[5] = system: SF-295; assay: Cytotoxicity against human SF295 cells assessed as cell growth at 100 uM after 48 hrs by sulforhodamine B assay; details: SF-295, 48 h, read-out: Activity
[6] = system: LOX IMVI; assay: Cytotoxicity against human LOXIMVI cells assessed as cell growth at 100 uM after 48 hrs by sulforhodamine B assay; details: read-out: Activity
[7] = system: CAKI-1; assay: Cytotoxicity against human Caki1 cells assessed as cell growth at 100 uM after 48 hrs by sulforhodamine B assay; details: CAKI-1, 48 h, read-out: Activity; in short: as §1
[8] = system: PC-3; assay: Cytotoxicity against human PC3 cells assessed as cell growth at 0.1 uM after 48 hrs by sulforhodamine B assay; details: PC-3, 48 h, read-out: Activity
[9] = system: RPMI-8226; assay: Cytotoxicity against human RPMI8226 cells assessed as cell growth at 1 uM after 48 hrs by sulforhodamine B assay; details: RPMI-8226, 48 h, read-out: Activity
[10] = system: NCI-H322M; assay: Cytotoxicity against human NCI-H322M cells assessed as cell growth at 1 uM after 48 hrs by sulforhodamine B assay; details: read-out: Activity
[11] = system: SNB-19; assay: Cytotoxicity against human SNB19 cells assessed as cell growth at 1 uM after 48 hrs by sulforhodamine B assay; details: SNB-19, 48 h, read-out: Activity
[12] = system: MDA-MB-468; assay: Cytotoxicity against human MDA-MB-468 cells assessed as cell growth at 1 uM after 48 hrs by sulforhodamine B assay; details: MDA-MB-468, 48 h, read-out: Activity
[13] = system: SR; assay: Cytotoxicity against human SR cells assessed as cell growth at 10 uM after 48 hrs by sulforhodamine B assay; details: read-out: Activity
[14] = system: SF-539; assay: Cytotoxicity against human SF539 cells assessed as cell growth at 10 uM after 48 hrs by sulforhodamine B assay; details: SF-539, 48 h, read-out: Activity
[15] = system: SK-MEL-5; assay: Cytotoxicity against human SK-MEL-5 cells assessed as cell growth at 10 uM after 48 hrs by sulforhodamine B assay; details: SK-MEL-5, 48 h, read-out: Activity
[16] = system: OVCAR-8; assay: Cytotoxicity against human OVCAR8 cells assessed as cell growth at 10 uM after 48 hrs by sulforhodamine B assay; details: OVCAR-8, 48 h, read-out: Activity
[17] = system: BT-549; assay: Cytotoxicity against human BT549 cells assessed as cell growth at 10 uM after 48 hrs by sulforhodamine B assay; details: BT-549, 48 h, read-out: Activity; in short: as §1
[18] = system: MOLT-4; assay: Cytotoxicity against human MOLT4 cells assessed as cell growth at 100 uM after 48 hrs by sulforhodamine B assay; details: MOLT-4, 48 h, read-out: Activity
[19] = system: SR; assay: Cytotoxicity against human SR cells assessed as cell growth at 100 uM after 48 hrs by sulforhodamine B assay; details: read-out: Activity
[20] = system: SW-620; assay: Cytotoxicity against human SW620 cells assessed as cell growth at 10 '-5 M after 48 hrs by sulforhodamine B assay; details: SW-620, 48 h, read-out: Activity
[21] = system: M14; assay: Cytotoxicity against human M14 cells assessed as cell growth at 10 '-5 M after 48 hrs by sulforhodamine B assay; details: M14, 48 h, read-out: Activity
[22] = system: ACHN; assay: Cytotoxicity against human ACHN cells assessed as cell growth at 10 '-5 M after 48 hrs by sulforhodamine B assay; details: read-out: Activity
In short: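 Primary NCI-60 single-dose screen at 10 µM. Cells were grown in RPMI 1640 with 5% FBS and 2 mM L-glutamine and plated 24 h before drug addition. Compound was solubilized in DMSO, then exposed for 48 h at 37 °C under 5% CO2. Cells were TCA-fixed and stained with SRB, and absorbance was read at 515 nm. Growth was expressed relative to time-zero and untreated controls.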

[23] = system: UO-31; assay: Cytotoxicity against human UO31 cells assessed as cell growth at 10 '-5 M after 48 hrs by sulforhodamine B assay; details: UO-31, 48 h, read-out: Activity
[24] = system: HL-60(TB); assay: Growth inhibition of human HL-60(TB) cells after 48 hrs by sulforhodamine B assay; details: HL-60, 48 h; for CC50: read-out: LC50 (the source's name)
In short: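 HL-60(TB) suspension cells in RPMI 1640 with 5% FBS and 2 mM L-glutamine were treated for 48 h at five concentrations (0.01–100 µM). Settled cells were fixed with 16% TCA (final), SRB-stained and read at 515 nm. GI50 was the concentration giving (Ti−Tz)/(C−Tz)×100 = 50 from log concentration–growth curves, expressed as ">" if not reached at the top concentration.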

[25] = system: EKVX; assay: Growth inhibition of human EKVX cells after 48 hrs by sulforhodamine B assay
In short: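 Adherent NCI-60 lines were grown in RPMI 1640 with 5% FBS and 2 mM L-glutamine, plated at 5000–40,000 cells/well and preincubated 24 h. They were then exposed to five concentrations (0.01–100 µM, from a DMSO stock) for 48 h at 37 °C, 5% CO2. Cells were fixed with cold TCA (10% final, 60 min, 4 °C) and stained with 0.4% SRB. Dye was solubilized in 10 mM Tris base and A515 read. GI50 was derived from time-zero, control and treated absorbances.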

[26] = system: UACC-62; assay: Cytotoxicity against human UACC62 cells assessed as cell growth at 0.01 uM after 48 hrs by sulforhodamine B assay; details: UACC-62, 48 h, read-out: Activity

Row | Compound | growth at 0.01 µM [1] [%] | growth at 0.1 µM [2] [%] | growth at 0.1 µM [3] [%] | growth at 100 µM [4] [%] | growth at 100 µM [5] [%] | growth at 100 µM [6] [%] | growth at 100 µM [7] [%] | growth at 0.1 µM [8] [%] | growth at 1 µM [9] [%] | growth at 1 µM [10] [%] | growth at 1 µM [11] [%] | growth at 1 µM [12] [%] | growth at 10 µM [13] [%] | growth at 10 µM [14] [%] | growth at 10 µM [15] [%] | growth at 10 µM [16] [%] | growth at 10 µM [17] [%] | growth at 100 µM [18] [%] | growth at 100 µM [19] [%] | growth at 10 µM [20] [%] | also measured
1 | Cc1ccc2nc(Nc3c(C)cccc3C)sc2c1 | 97 | 100 | 93 | 62 | 14 | 57 | 42 | 94 | 75 | 91 | 61 | 21 | 13 | 57 | 33 | 67 | 46 | 86 | 22 | 21.6 | growth at 10 µM [21]: 26.2%; growth at 10 µM [22]: 52.2%; growth at 10 µM [23]: 43.7%; TGI [24]: > 100 µM; CC50 [24]: > 100 µM; LC50 [25]: > 100 µM; TGI [25]: > 100000 nM; growth at 0.01 µM [26]: 92%
2 | Clc1cccc(Cl)c1Nc1nc2cccc(Cl)c2s1 | 106 | 97 | 87 | -64 | -51 | -21 | -75 | 81 | 46 | 76 | 68 | 23 | -49 | -81 | -95 | -71 | -86 | -23 | -32 | -84.9 | growth at 10 µM [21]: -61.3%; growth at 10 µM [22]: -18.9%; growth at 10 µM [23]: -55.1%; GI50 [24]: 1320 nM; TGI [24]: 3.75 µM; CC50 [24]: 20.6 µM; GI50 [25]: 299 nM; LC50 [25]: 4.26 µM; TGI [25]: 1400 nM; growth at 0.01 µM [26]: 94%
